Test system: Japanese patients with solid tumors
Assay: Phase I dose-escalation study: safety, tolerability, DLT and MTD
Assay type: in vivo, human
Settings: for Tolerability: dose level of up to 90 mg
Summary of the method: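 Oral test compound (tosylate salt) was given QD on days 1–21 of 28-day cycles in cohorts of 3–6 patients at 60, 90 or 120 mg. Escalation used a modified continual reassessment method (Bayesian logistic regression, escalation with overdose control). DLT window was cycle 1 (28 days). AEs were coded with MedDRA 18.0 and graded by CTCAE v4.0 (Japanese). Analysis covered patients receiving ≥1 dose.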

[1] = Cohort 3 120 mg/d (n = 4), All grades
[2] = Cohort 3 120 mg/d (n = 4), Grade ≥ 3

CC1(C)CCC2(CC1)N[C@@H](C(=O)N[C@@H]1CC[C@@H](C(N)=O)OC1)[C@H](c1ccnc(Cl)c1F)[C@]21C(=O)Nc2cc(Cl)ccc21 [milademetan, Milademetan]
TEAE: Hypophosphataemic rickets [1]: 0 (0.0) n (%) | TEAE: Jaundice cholestatic [1]: 0 (0.0) n (%) | TEAE: Lymphangiosis carcinomatosa [1]: 0 (0.0) n (%) | TEAE: Lymphocyte count decreased [1]: 2 (50.0) n (%) | TEAE: Nausea [1]: 3 (75.0) n (%) | TEAE: Neutrophil count decreased [1]: 2 (50.0) n (%) | TEAE: Platelet count decreased [1]: 3 (75.0) n (%) | TEAE: Pyrexia [1]: 1 (25.0) n (%) | TEAE: Sepsis [1]: 1 (25.0) n (%) | TEAE: Urinary tract infection [1]: 0 (0.0) n (%) | TEAE: Vomiting [1]: 2 (50.0) n (%) | TEAE: White blood cell count decreased [1]: 2 (50.0) n (%) | TEAE: Alanine aminotransferase increased [2]: 1 (25.0) n (%) | TEAE: Anemia [2]: 0 (0.0) n (%) | TEAE: Aspartate aminotransferase increased [2]: 1 (25.0) n (%) | TEAE: Constipation [2]: 0 (0.0) n (%) | TEAE: Decreased appetite [2]: 0 (0.0) n (%) | TEAE: Diarrhea [2]: 0 (0.0) n (%) | TEAE: Disease progression [2]: 1 (25.0) n (%) | TEAE: Fatigue [2]: 0 (0.0) n (%) | TEAE: Hypoalbuminemia [2]: 0 (0.0) n (%) | TEAE: Hyponatremia [2]: 1 (25.0) n (%) | TEAE: Hypophosphataemic rickets [2]: 0 (0.0) n (%) | TEAE: Jaundice cholestatic [2]: 0 (0.0) n (%) | TEAE: Lymphangiosis carcinomatosa [2]: 0 (0.0) n (%) | TEAE: Lymphocyte count decreased [2]: 1 (25.0) n (%) | TEAE: Nausea [2]: 0 (0.0) n (%) | TEAE: Neutrophil count decreased [2]: 1 (25.0) n (%) | TEAE: Platelet count decreased [2]: 3 (75.0) n (%) | TEAE: Pyrexia [2]: 0 (0.0) n (%) | TEAE: Sepsis [2]: 1 (25.0) n (%) | TEAE: Urinary tract infection [2]: 0 (0.0) n (%) | TEAE: Vomiting [2]: 0 (0.0) n (%) | TEAE: White blood cell count decreased [2]: 1 (25.0) n (%) | TEAE: Alanine aminotransferase increased (Total (n = 18), All grades): 4 (22.2) n (%) | TEAE: Anemia (Total (n = 18), All grades): 9 (50.0) n (%) | TEAE: Aspartate aminotransferase increased (Total (n = 18), All grades): 4 (22.2) n (%) | TEAE: Constipation (Total (n = 18), All grades): 5 (27.8) n (%) | TEAE: Decreased appetite (Total (n = 18), All grades): 11 (61.1) n (%) | TEAE: Diarrhea (Total (n = 18), All grades): 5 (27.8) n (%) | TEAE: Disease progression (Total (n = 18), All grades): 1 (5.6) n (%) | TEAE: Fatigue (Total (n = 18), All grades): 9 (50.0) n (%) | TEAE: Hypoalbuminemia (Total (n = 18), All grades): 8 (44.4) n (%) | TEAE: Hyponatremia (Total (n = 18), All grades): 5 (27.8) n (%) | TEAE: Hypophosphataemic rickets (Total (n = 18), All grades): 1 (5.6) n (%) | TEAE: Jaundice cholestatic (Total (n = 18), All grades): 1 (5.6) n (%) | TEAE: Lymphangiosis carcinomatosa (Total (n = 18), All grades): 1 (5.6) n (%) | TEAE: Lymphocyte count decreased (Total (n = 18), All grades): 4 (22.2) n (%) | TEAE: Nausea (Total (n = 18), All grades): 13 (72.2) n (%) | TEAE: Neutrophil count decreased (Total (n = 18), All grades): 5 (27.8) n (%) | TEAE: Platelet count decreased (Total (n = 18), All grades): 11 (61.1) n (%) | TEAE: Pyrexia (Total (n = 18), All grades): 4 (22.2) n (%) | TEAE: Sepsis (Total (n = 18), All grades): 1 (5.6) n (%) | TEAE: Urinary tract infection (Total (n = 18), All grades): 1 (5.6) n (%) | TEAE: Vomiting (Total (n = 18), All grades): 5 (27.8) n (%) | TEAE: White blood cell count decreased (Total (n = 18), All grades): 9 (50.0) n (%) | TEAE: Alanine aminotransferase increased (Total (n = 18), Grade ≥ 3): 2 (11.1) n (%) | TEAE: Anemia (Total (n = 18), Grade ≥ 3): 3 (16.7) n (%) | TEAE: Aspartate aminotransferase increased (Total (n = 18), Grade ≥ 3): 1 (5.6) n (%) | TEAE: Constipation (Total (n = 18), Grade ≥ 3): 0 (0.0) n (%) | TEAE: Decreased appetite (Total (n = 18), Grade ≥ 3): 0 (0.0) n (%) | TEAE: Diarrhea (Total (n = 18), Grade ≥ 3): 0 (0.0) n (%) | TEAE: Disease progression (Total (n = 18), Grade ≥ 3): 1 (5.6) n (%) | TEAE: Fatigue (Total (n = 18), Grade ≥ 3): 0 (0.0) n (%) | TEAE: Hypoalbuminemia (Total (n = 18), Grade ≥ 3): 0 (0.0) n (%) | TEAE: Hyponatremia (Total (n = 18), Grade ≥ 3): 2 (11.1) n (%) | TEAE: Hypophosphataemic rickets (Total (n = 18), Grade ≥ 3): 1 (5.6) n (%) | TEAE: Jaundice cholestatic (Total (n = 18), Grade ≥ 3): 1 (5.6) n (%) | TEAE: Lymphangiosis carcinomatosa (Total (n = 18), Grade ≥ 3): 1 (5.6) n (%) | TEAE: Lymphocyte count decreased (Total (n = 18), Grade ≥ 3): 1 (5.6) n (%) | TEAE: Nausea (Total (n = 18), Grade ≥ 3): 0 (0.0) n (%) | TEAE: Neutrophil count decreased (Total (n = 18), Grade ≥ 3): 1 (5.6) n (%) | TEAE: Platelet count decreased (Total (n = 18), Grade ≥ 3): 4 (22.2) n (%) | TEAE: Pyrexia (Total (n = 18), Grade ≥ 3): 0 (0.0) n (%) | TEAE: Sepsis (Total (n = 18), Grade ≥ 3): 1 (5.6) n (%) | TEAE: Urinary tract infection (Total (n = 18), Grade ≥ 3): 1 (5.6) n (%) | TEAE: Vomiting (Total (n = 18), Grade ≥ 3): 0 (0.0) n (%) | TEAE: White blood cell count decreased (Total (n = 18), Grade ≥ 3): 1 (5.6) n (%) | Drug-related TEAE: anemia, frequency (all 18 patients): 38.9% | Grade ≥ 3 TEAE: ALT increased (all 18 patients): 2 n | Grade ≥ 3 TEAE: anemia (all 18 patients): 3 n | Grade ≥ 3 TEAE: hyponatremia (all 18 patients): 2 n | Grade ≥ 3 TEAE: platelet count decreased (all 18 patients): 4 n | TEAE: anemia, frequency (all 18 patients, all grades): 50.0% | TEAE: decreased appetite, frequency (all 18 patients, all grades): 61.1% | TEAE: fatigue, frequency (all 18 patients, all grades): 50.0% | TEAE: nausea, frequency (all 18 patients, all grades): 72.2% | TEAE: platelet count decreased, frequency (all 18 patients, all grades): 61.1% | TEAE: white blood cell count decreased, frequency (all 18 patients, all grades): 50.0% | Dose interruption because of decreased appetite (all cohorts): 2 n | Dose interruption because of nausea (all cohorts): 6 n | Dose interruption because of platelet count decreased (all cohorts): 4 n | Dose interruptions (all cohorts): ten patients | Dose reduction due to TEAEs (all cohorts): No patients required a dose reduction | Maximum tolerated dose (MTD) (days 1 to 21 of a 28-day cycle): 90 mg/day | Tolerability (once-daily 21/28-day schedule): well tolerated | Tolerability (once-daily 21/28-day schedule, listed as Milademetan): generally safe and well tolerated | Patients who developed serious TEAEs (four at 90 mg, one at 60 mg, one at 120 mg, eight serious TEAEs): Six patients | Changes in laboratory parameters (other than platelet count decreased), vital signs, electrocardiogram (hematology, blood chemistry, coagulation, urinalysis, vital signs, ECG): no clinically relevant changes | Patients with at least one drug-related TEAE (of 18 patients): 18 patients | Maximum tolerated dose (MTD) (once-daily 21/28-day schedule): 90 mg | Recommended dose for phase II (once-daily 21/28-day schedule): 90 mg | Withdrawal from the study because of TEAEs (one in 90-mg cohort, two in 120-mg cohort): Three patients withdrew | Serious TEAEs, percentage of patients (six out of 18 patients): 33.3%
